Here are results for 48 sequences from the EternaBench riboswitch data.

The apparent Kd is the concentration giving half-maximal binding under the conditions of the assay.

The subject of the data set is MS2 coat protein. Briefly: apparent Kd, MS2 coat protein; higher = weaker binding; RNA-MaP array; FMN 200 µM where present. The procedure, abridged:
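Stalled E. coli RNA polymerase transcribed the designs on Illumina sequencing-chip clusters. SNAP-549-labelled MS2 coat protein was titrated from 0.7 or 1.5 nM, doubling to 3 µM, without and then with constant ligand, in 100 mM Tris-HCl pH 7.5, 80 mM KCl, 4 mM MgCl2, BSA, DTT, yeast tRNA and Tween-20. Per-cluster binding curves were fitted to green signal normalised to red-channel RNA signal and control-cluster median Fmax. The apparent Kd is the median of the filtered fits.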

Where [1] appears, read: designed as: OFF switch for flavin mononucleotide, no ligand.
[2] abbreviates: ligand present: flavin mononucleotide, designed as: OFF switch for flavin mononucleotide.
[3] abbreviates: designed as: ON switch for flavin mononucleotide, no ligand.
[4] abbreviates: ligand present: flavin mononucleotide, designed as: ON switch for flavin mononucleotide.

With “CCCGCAACAUGAGGAUCACCCAUGUAGGAUAUCGCUAUUGUAAUCAUGAAACAUGAUUACAAUAGCGAGAAGGACAUAUGCGGG”, the “apparent Kd” value under setting [1] amounted to 6.77 nM and the “apparent Kd” value under setting [2] came out at 10.4 nM.

In the case of “UAAAUUUUAUGAUAUUAUGACAUUAGAAGGCUGUACAUGUUGAUACAUGAGGAUCACCCAUGUAUAGAGGAUAUAGACAAUUUU”, the “apparent Kd” value runs as follows: under setting [1], 31 nM; under setting [2], 65.1 nM.

In the case of “GCACGAGACUAAGGAUAUGGAGUGUCUACAUUAAACAUGAGGAUCACCCAUGUAAAGAGUACGAUUCAGAAGGUAGAGACGUGC”, the “apparent Kd” value amounted to 51.5 nM under setting [3] and 23.5 nM under setting [4].

Turning to “GCUGUCGCAUGAGGAUAUGGACAGCUUUGCUGUCCAGAAGGCAUGUCGAUAGACAUGAGGAUCACCCAUGUAGUAAAGACAGCA”, the “apparent Kd” value under setting [3] was 588 nM and the “apparent Kd” value under setting [4] stood at 64.6 nM.

“CGUGCAAGUGUAGGAUAUGGUUAUCUAUGUCUAGUUACUAGACAUAGAUAACCAGAAGGACAUGAGGAUCACCCAUGUAGCACG”: the “apparent Kd” value amounted to 7.5 nM under setting [1] and 17.6 nM under setting [2].

Take “GAUUGUGAAGGAUAUACUGGAGGAGUGCGAUAGAAGCACGAACAUGAGGAUCACCCAUGUAGAAGGUCAGGAGU”: the “apparent Kd” value under setting [1] worked out at 34.5 nM and the “apparent Kd” value under setting [2] was determined as 21.6 nM.

In the case of “ACUAAUAGAGGAUAUACAGUUUAUUACAUGAGGAUCACCCAUGUUCUUCAAUGUAUAUAAGUAGAAGGCUAUGGAA”, the “apparent Kd” value runs as follows: under setting [1], 43.3 nM; under setting [2], 187 nM.

On to “AAAUAAAUGACUCAGGAUAUAUCAUAGAAUACAUGAGGAUCACCCAUGUUUUAAUAACAUGUUUGGUAGAAGGGAGUCAAUAAAU”, for which the “apparent Kd” value stood at 80.4 nM under setting [3] and 29.3 nM under setting [4].

As to “GCUAUAGAUGUAGGAUAUGAUAUAGAAGCUAUGUCAGAAGGACAUGAGGAUCACCCAUGUCAAUGGAUGGAGAGAAGAUAUGGC”, the “apparent Kd” value reads like this: under setting [1], 64.2 nM; under setting [2], 69.3 nM.

For “GGUACUCAAAGAGUACCAAUACGAACAUGAGGAUCACCCAUGUAGGAUAUGUUUUCGCCGGAGUAUCAGAAGGACAUGUGCCUA”, the “apparent Kd” value under setting [1] is 10.9 nM and the “apparent Kd” value under setting [2] came to 9.15 nM.

Turning to “AGGAGAAAUGUAGGAUAUGGGUAUAUAUAUGGGCAAAGCGCAUAUAUAUACCCAGAAGGACAUGAGGAUCACCCAUGUUUCCCU”, the “apparent Kd” value turned out to be 12.5 nM under setting [1] and 12.9 nM under setting [2].

As for “UUUGGGCCUGUGAGGAUAUGCCCGGGUAAAUUUGGGCAGAAGGCACAUGAGGAUCACCCAUGUAAGGGCCCGGG”, the “apparent Kd” value worked out at 31.5 nM under setting [1] and 21.4 nM under setting [2].

For the sequence “ACAUGUACAGGAUAUACAUGAGUGAUACACGUAUUUCCACUACAUGAGGAUCACCCAUGUAGAAGGGUACAUGA”, the “apparent Kd” value is, setting by setting: under setting [1], 50.2 nM; under setting [2], 19.5 nM.

Regarding “AAACAUGUCCGAGGAUAUCUGGAAACACUUUCAAGAGAAGGCGGACAUGAGGAUCACCCAUGUCUCUCCUCAUCAACUACAAAU”, the “apparent Kd” value under setting [1] is 8.71 nM and the “apparent Kd” value under setting [2] was determined as 49.3 nM.

In the case of “AGCAUGCUAGGAUAUACGGGACAUUAGGGUUCGUUGUAUGGACAUGAGGAUCACCCAUGUAGAAGGAGCGUGCA”, the “apparent Kd” value stood at 28 nM under setting [1] and 99.8 nM under setting [2].

For “AAGAAGUGAGGAUAUCGAAGACUGUCGAAAAGACAGUCGAACGAGAAGGCACAUGAGGAUCACCCAUGUAAGAA”, the “apparent Kd” value runs as follows: under setting [1], 24.1 nM; under setting [2], 34.5 nM.

On to “UGGACCGAGCUGUCGGUUGACUCUAAGGAUAUGACAUGAGGAUCACCCAUGUGGGAUCUAAAUUGUCAGAAGGUGGGUUCUGGG”, for which the “apparent Kd” value was determined as 95 nM under setting [1] and 51 nM under setting [2].

As to “CGGGUGGUCCUCCGGGAUUGGACACAGGAUAUCCGCGAAAACAUGAGGAUCACCCAUGUAUAUGAGGAGAAGGGUGGACGAAGA”, the “apparent Kd” value under setting [3] is 56.2 nM and the “apparent Kd” value under setting [4] was found to be 15.6 nM.

As to “CUCAUGAGAGGAUAUACAUGAGGAUCACCCAUGUGGUCAUCUCCUCGGGCUCCAUUACGUAGAAGGCUCAUUUG”, the “apparent Kd” value by setting is: under setting [1], 41.4 nM; under setting [2], 88.4 nM.

“GUGUAGAUAUCAGGAUAUCCAUUUCCUACAUGAGGAUCACCCAUGUAGAUGAUCACCCAUGUAAAGGAGAAGGGAUAUCUAUAC”: the “apparent Kd” value by setting is: under setting [3], 206 nM; under setting [4], 173 nM.

Take “UGUAACCUAGGAUAUACAUGAGGAUCACCCAUGUAAUGUAGUAUAGUGUGUGUGAGGUGUAGAAGGAGGGAUGU”: the “apparent Kd” value under setting [1] came out at 79.5 nM and the “apparent Kd” value under setting [2] was 125 nM.

On to “GCGUAACAUGAGGAUCACCCAUGUGCCCGAGAAUUCGGGCCGAGAAGGGUGACCGGACGUAUGGCACAGGAUAUCGACGUUGUG”, for which the “apparent Kd” value under setting [3] came to 25.2 nM and the “apparent Kd” value under setting [4] was 12.1 nM.

As to “AAUAUAAGAGCUGGAAAUACUCAAACAUGAGGAUCACCCAUGUAGGAUAUCAGCACGAUAAGUGCUGAGAAGGACAUCCAGCUC”, the “apparent Kd” value worked out at 15 nM under setting [1] and 15.4 nM under setting [2].

For the sequence “AACAGACAUGAGGAUCACCCAUGUGAAAACGUACAAGGAUAUGUGUGGAAACCGUACUAUACAGAAGGUGUCUGUC”, the “apparent Kd” value under setting [3] worked out at 41.3 nM and the “apparent Kd” value under setting [4] turned out to be 72.5 nM.

Take “GCACGGUAAGUGAGGAUAUACCUCUGGAUACAGAGGUAGAAGGCACAUGAGGAUCACCCAUGUCCAAGCCGUGC”: the “apparent Kd” value is 23.7 nM under setting [1] and 103 nM under setting [2].

“AAAAUAUAAAGAGAGGAUAUCCAAAGAACCACAUGAGGAUCACCCAUGUAAAGAAAGAAUAAGUGGGAGAAGGCUCAAAUAAUAA”: the “apparent Kd” value under setting [3] was found to be 187 nM and the “apparent Kd” value under setting [4] amounted to 29.2 nM.

For the sequence “GCCAACUCAUGAGGAUAUGGCACCUUAUUGGUGCCAGAAGGCGUGUCAAUUGACAUGAGGAUCACCCAUGUAUUAUAGUUGGCA”, the “apparent Kd” value reads like this: under setting [3], 446 nM; under setting [4], 70.3 nM.

As to “AGGUAAGAGUUAAUUGUGACGGUGAGAAGGCAAAUGGUUGUGAUUAACAUGAGGAUCACCCAUGUUGAGGAUAUCACCACCAUC”, the “apparent Kd” value reads like this: under setting [1], 29.5 nM; under setting [2], 137 nM.

In the case of “ACAUGAUCAGGAUAUACAUGAGGAUCACCCAUGUUUAUCAAAAAAGGGCUUUCUACAUGUAGAAGGGAUCUUGU”, the “apparent Kd” value under setting [1] was 21.8 nM and the “apparent Kd” value under setting [2] was determined as 39.9 nM.

Regarding “GAGUGGCAAGGAUAUACAGUGGAGAGGAUGGCAAGAGGUGGACAUGAGGAUCACCCAUGUAGAAGGUGCAGAGA”, the “apparent Kd” value reads like this: under setting [1], 154 nM; under setting [2], 235 nM.

Regarding “AAAACCUCAUGAGGAUAUCCAACAUGAGGAUCACCCAUGUUAGUCUCAGUACUAGGUACUUGAGAGGAGAAGGCAUGCCAGGGC”, the “apparent Kd” value was determined as 123 nM under setting [3] and 36.2 nM under setting [4].

Turning to “GUCGGAAACGACAAAAGUAGCAUACGAGAAGGCUGAUCCACGACAUGAGGAUCACCCAUGUAUUUAGAGGAUAUUGGAUGCUAC”, the “apparent Kd” value is, setting by setting: under setting [3], 134 nM; under setting [4], 21.6 nM.

As for “GGUGGACAUGAGGAUCACCCAUGUGAGGAUAUCGGCUGGCUAGUGGCUGACGGCUGCUCGAGAAGGCGCAUUGU”, the “apparent Kd” value came to 78.3 nM under setting [1] and 107 nM under setting [2].

In the case of “UAAGCGCAGGAGAAGGGCACUGGACGCUCGCUACAUGAGGAUCACCCAUGUGCAGGAUAUCCGGCGCCACCCGCAAACUCGGUG”, the “apparent Kd” value reads like this: under setting [1], 15.8 nM; under setting [2], 72.1 nM.

In the case of “GGGUCAACAUGAGGAUCACCCAUGUAGGAUAUCGCUAUUGUAAUCAUGAAACAUGAUUACAAUAGCGAGAAGGACAUAUGUCCC”, the “apparent Kd” value by setting is: under setting [1], 9 nM; under setting [2], 11.8 nM.

With “ACACAGCAAGGAUAUACAUGAGGAUCACCCAUGUGGUGGCCGUUACGGUAGGACUAGUGUAGAAGGUGCAGUGG”, the “apparent Kd” value under setting [1] was found to be 519 nM and the “apparent Kd” value under setting [2] is 177 nM.

Turning to “UAUUAAACAUAGGAUAUCGAAUAAAUCAUUUAACGAGAAGGAUGAACAUGAGGAUCACCCAUGUGGUAUCAUGG”, the “apparent Kd” value under setting [1] is 246 nM and the “apparent Kd” value under setting [2] came to 256 nM.

As for “GUGGUCAGACAUGAGGAUCACCCAUGUGGAAUAAAUAAGGAGAAGGAUAUGGAAUAUAGGAUAUACCAGAAGGUCUGGUUGGUG”, the “apparent Kd” value runs as follows: under setting [3], 79 nM; under setting [4], 90.7 nM.

On to “GGCGGGAAUGAGAAGGGUCACAUGAGGAUCACCCAUGUGCUCUUCGCCGUGACAGGAUAUCAUCGCCGCCAGGUUAGAUUUUUG”, for which the “apparent Kd” value reads like this: under setting [1], 7.83 nM; under setting [2], 30.9 nM.

On to “UAUCGCAGUGCAGGAUAUCCAAGGUUUGGCGAAGGAGAAGGGCACGCGACAUGAGGAUCACCCAUGUAAAGUGUGGCGUCCUCU”, for which the “apparent Kd” value under setting [1] worked out at 116 nM and the “apparent Kd” value under setting [2] was found to be 62.2 nM.

Turning to “GCUAUAGAUGUAGGAUAUCAUAUAGAAGCUAUGUGAGAAGGACAUGAGGAUCACCCAUGUCAAUGGAUGGAGCGAAGUUAUGGC”, the “apparent Kd” value is, setting by setting: under setting [1], 43.4 nM; under setting [2], 57.7 nM.

As to “GGACAUGUCGUUUACAUGAGGAUCACCCAUGUCGAUAGACAUGAGGAUAUCGAUACAAAUUGUAUCGAGAAGGCAUGCAUGUCC”, the “apparent Kd” value was 91.2 nM under setting [3] and 23.5 nM under setting [4].

As for “UUAUGGUUCAAGAAGGAUGUAUUUGACUUGUACAUAGGAUAUUGUUAUAUUGUUAAUUAUUGUAACAUGAGGAUCACCCAUGUA”, the “apparent Kd” value under setting [3] was determined as 7.84 nM and the “apparent Kd” value under setting [4] amounted to 7.77 nM.

“GUCGAAACCAUACUAGUCGACGGUCAGGAUAUACAUGAGGAUCACCCAUGUGCUAUUGAUACUAUGUAGAAGGGACCCACCGCA”: the “apparent Kd” value by setting is: under setting [1], 15 nM; under setting [2], 24.6 nM.

On to “GGUCCAUCAUGAGGAUAUGGCACCUUAUUGGUGCCAGAAGGCGUGUCUAUAGACAUGAGGAUCACCCAUGUAAUAAAUUGGACC”, for which the “apparent Kd” value was determined as 614 nM under setting [3] and 49.6 nM under setting [4].

“UGUGUGUGGCAGGAUAUGCAGGUAGUAGGACGGGUAGAAGGGUCUACAUGAGGAUCACCCAUGUGGCCGGUUGG”: the “apparent Kd” value under setting [1] was 16.8 nM and the “apparent Kd” value under setting [2] came to 18.1 nM.

As for “UUACUCAUGUAAGGAUAUGCAGCCGAAACGGCUGCAGAAGGUACUACAAUACAUGAGGAUCACCCAUGUAAAAUAAAUAAAGUU”, the “apparent Kd” value by setting is: under setting [3], 53.7 nM; under setting [4], 22.7 nM.

As to “UGAGCCUCGUGAGGAUAUACAUGAGGAUCACCCAUGUAAUAAAUCCAACGGAGGAAACUCCGAAUGUAGAAGGCACGAGGCUCA”, the “apparent Kd” value runs as follows: under setting [1], 18.1 nM; under setting [2], 64.3 nM.
